Laboratory results reported in paper PMC5586474 (Journal of the American Heart Association: Cardiovascular …, 2017).

Tests used:
[1] = system: rat mesenteric arteries; conditions: isolated mesenteric rat arteries; cited from earlier work
[2] = system: α1‐AR; assay: PE‐induced IP3 production; assay type: cell-based, human; conditions: 1 μmol/L PE; for effect of α1‐AR antagonist on PE‐induced IP3 production: antagonist 10 μmol/L, 30 minutes, 37°C, Figure 5E
[3] = target: ACKR3 (Homo sapiens, UniProt P25106); assay: PRESTO‐Tango β‐arrestin 2 recruitment assay for ACKR3; assay type: cell-based; conditions: HTLA cells, overnight, 37°C, n=3
[4] = system: ACKR3:α1D‐AR; assay: PLA, ACKR3:α1D‐AR interaction in hVSMCs; assay type: cell-based, human; conditions: peptide 10 μmol/L, 30 minutes, 37°C; vs vehicle; Figure 8B; n=3
Method in brief: (§1)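 hVSMCs got vehicle or test peptide (10 μmol/L, 30 min, 37°C), were washed, fixed in 4% PFA (15 min, RT) and blocked overnight at 4°C in 3% BSA/PBS. Receptor‐specific primaries (1:500) ran 105 min at 37°C, then PLA probes (1:5) 60 min, ligation 30 min and amplification 100 min, all at 37°C. DAPI‐mounted spots were counted per cell from 10 images per condition per experiment.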

[5] = system: rat mesenteric arteries; assay: Pressure myography, PE‐induced vasoconstriction of isolated mesenteric arteries; design: species or system rat (Sprague‐Dawley); conditions: TM peptide 100 μmol/L vs vehicle; 80 mm Hg; Figure 9G; n=3
Method in brief: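 Mesenteric arteries from male Sprague-Dawley rats (isoflurane 3.5% anaesthesia) kept in bicarbonate salt buffer (130 mmol/L NaCl, 4.7 mmol/L KCl, 5.5 mmol/L d-glucose, 1.16 mmol/L CaCl₂), gassed 95% O₂/5% CO₂, 37°C. Vessels pressurized to 80 mm Hg, pretreated with vehicle or test peptide (10 or 100 μmol/L). Cumulative PE added to bath; dose-response curves fitted by nonlinear regression.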

[6] = system: CXCR4:α1B‐AR; assay: PLA, CXCR4:α1B‐AR interaction in hVSMCs; assay type: cell-based, human; conditions: peptide 10 μmol/L, 30 minutes, 37°C; vs vehicle; Figure 8B; n=3
Method in brief: as §1

[7] = system: ACKR3:CXCR4; assay: PLA, ACKR3:CXCR4 interaction in hVSMCs; assay type: cell-based, human; conditions: peptide 10 μmol/L, 30 minutes, 37°C; vs vehicle; Figure 8B; n=3
Method in brief: as §1

[8] = system: ACKR3:α1A‐AR; assay: PLA, ACKR3:α1A‐AR interaction in hVSMCs; assay type: cell-based, human; conditions: peptide 10 μmol/L, 30 minutes, 37°C; vs vehicle; Figure 8B; n=3
Method in brief: as §1

[9] = system: ACKR3:α1B‐AR; assay: PLA, ACKR3:α1B‐AR interaction in hVSMCs; assay type: cell-based, human; conditions: peptide 10 μmol/L, 30 minutes, 37°C; vs vehicle; Figure 8B; n=3
Method in brief: as §1

[10] = system: CXCR4:α1D‐AR; assay: PLA, CXCR4:α1D‐AR interaction in hVSMCs; assay type: cell-based, human; conditions: peptide 10 μmol/L, 30 minutes, 37°C; vs vehicle; Figure 8B; n=3
Method in brief: as §1

[11] = system: α1b‐AR; assay: PRESTO‐Tango β‐arrestin 2 recruitment assay for α1b‐AR; assay type: cell-based; conditions: PE plus 10 μmol/L TM peptide; HTLA cells, overnight, 37°C; Figure 9C; n=3
Method in brief: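 HTLA cells were transfected with the α1B‐AR‐Tango plasmid (1.5 μg, Lipofectamine 3000). The next day they were replated at 1×10⁵/well on poly‐L‐lysine and left to attach for ≥4 h. PE ± 10 μmol/L test peptide, made at twice final concentration in medium, was added 1:1 and incubated overnight at 37°C. Luminescence was read with Bright‐Glo in HBSS/20 mmol/L HEPES, as % of RLU at […].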

Chain of ACKR3 (P25106 whole entry): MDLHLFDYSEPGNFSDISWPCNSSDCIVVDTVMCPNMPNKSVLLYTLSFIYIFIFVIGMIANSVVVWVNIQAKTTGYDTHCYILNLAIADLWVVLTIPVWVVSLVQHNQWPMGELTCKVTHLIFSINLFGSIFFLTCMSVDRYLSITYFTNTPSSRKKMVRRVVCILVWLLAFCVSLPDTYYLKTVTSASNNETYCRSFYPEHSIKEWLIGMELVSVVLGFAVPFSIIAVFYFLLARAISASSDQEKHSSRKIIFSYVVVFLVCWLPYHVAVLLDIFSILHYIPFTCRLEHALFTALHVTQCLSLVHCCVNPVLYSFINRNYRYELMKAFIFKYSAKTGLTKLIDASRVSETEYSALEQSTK

Row | Molecule | effect of α1‐AR antagonist on PE‐induced IP3 production ([2]; 5 minutes, n=3) | effect of TM peptide on PLA signals for ACKR3:α1D‐AR [4] | effect of TM peptide on PLA signals for CXCR4:α1B‐AR [6] | effect of TM peptide on PLA signals for ACKR3:CXCR4 [7] | effect of TM peptide on PLA signals for ACKR3:α1A‐AR [8] | effect of TM peptide on PLA signals for ACKR3:α1B‐AR [9] | effect of TM peptide on PLA signals for CXCR4:α1D‐AR [10] | further results
1 | CXCL12: natural ACKR3 agonist; cognate ligand of CXCR4 and ACKR3, from Protein Foundry |  |  |  |  |  |  |  | effect on PE‐induced vasoconstriction [1]: attenuates PE‐induced vasoconstriction; CXCL12 effect on PE‐induced signaling in the presence of the TM2 peptide ([2]; hVSMCs, TM2 10 μmol/L plus CXCL12 1 μmol/L, Figure 9E): did not enhance PE‐induced signaling
2 | CXCL11: natural ACKR3 agonist; chemokine, from Protein Foundry |  |  |  |  |  |  |  | EC50 ([3]; read-out: EC50 for β‐arrestin 2 recruitment to ACKR3, agonist, luminescence, Figure 2A, mean±SEM): 0.0165 ± 0.0049 µM
3 | COc1cc2nc(N3CCN(C(=O)c4ccco4)[C@H]4CCCC[C@H]43)nc(N)c2cc1OC (racemic) [cyclazosin, Cyclazosin] | could be inhibited |  |  |  |  |  |  | 
4 | CNC[C@H](O)c1cccc(O)c1 [PE, Phenylephrine] |  |  |  |  |  |  |  | increase of cellular IP3 concentrations on PE stimulation after NT siRNA ([2]; hVSMCs incubated with NT siRNA, Figure 5D, n=4): 4.8 fold; increase of cellular IP3 concentrations on PE stimulation ([2]; hVSMCs without siRNA, 5 minutes, Figure 2B, n=3): 5.3 fold
5 | VVCILWLLAFCVSLPDTYYLDD [TM4] |  | without affecting ACKR3:α1A/D‐AR interactions | increased signals for CXCR4:α1B‐AR complexes | reduced after incubation with all TM peptide analogs (TM2>TM4>TM7) | without affecting ACKR3:α1A/D‐AR interactions | reduced PLA signals for ACKR3:α1B‐AR complexes | did not affect signals for CXCR4:α1D‐AR complexes | effect of TM peptide on potency of PE to induce vasoconstriction (significance) [5]: P>0.05 versus vehicle
6 | YILNLAIADLWVVLTIPVWVVDDD [TM2] |  | significantly reduced PLA signals | increased signals for CXCR4:α1B‐AR complexes | reduced after incubation with all TM peptide analogs (TM2>TM4>TM7) | did not affect signals for ACKR3:α1A‐AR complexes | significantly reduced PLA signals | did not affect signals for CXCR4:α1D‐AR complexes | activation of ACKR3 by TM peptide (β‐arrestin 2 recruitment) ([3]; peptide alone, Figure 9A): without intrinsic agonist activity within the tested range of concentrations; effect of TM peptide on PE‐induced β‐arrestin 2 recruitment to α1b‐AR [11]: did not inhibit β‐arrestin 2 recruitment to recombinant α1b‐AR on PE stimulation
7 | COc1ccccc1N1CCN(CCN2C(=O)CC3(CCCC3)CC2=O)CC1 [BMY 7378] | could be inhibited |  |  |  |  |  |  | 
8 | Cc1ccc(N(CC2=NCCN2)c2cccc(O)c2)cc1 [phentolamine, Phentolamine] | could be inhibited |  |  |  |  |  |  | 
9 | DDDLHVTQCLSLVHCCVNPVLYSFIN [TM7] |  | did not alter signals | did not significantly affect signals | reduced after incubation with all TM peptide analogs (TM2>TM4>TM7) | significantly increased the number of PLA signals for ACKR3:α1A‐AR complexes | did not alter signals | did not significantly affect signals | effect of TM peptide on potency of PE to induce vasoconstriction (significance) [5]: P>0.05 versus vehicle
